Assay results: ChEMBL document CHEMBL1212904, “Discovery of pyrrole-indoline-2-ones as Aurora kinase inhibitors with a different inhibition profile” (J Med Chem, 2010)
pIC50: −log10 of the molar value. The source made the active and inactive calls. The rule behind the calls is not given here.

Key:
[1] = target: T1, Aurora kinase A (Homo sapiens, UniProt O14965); assay: Inhibition of recombinant aurora A
T1 sequence (O14965 whole entry): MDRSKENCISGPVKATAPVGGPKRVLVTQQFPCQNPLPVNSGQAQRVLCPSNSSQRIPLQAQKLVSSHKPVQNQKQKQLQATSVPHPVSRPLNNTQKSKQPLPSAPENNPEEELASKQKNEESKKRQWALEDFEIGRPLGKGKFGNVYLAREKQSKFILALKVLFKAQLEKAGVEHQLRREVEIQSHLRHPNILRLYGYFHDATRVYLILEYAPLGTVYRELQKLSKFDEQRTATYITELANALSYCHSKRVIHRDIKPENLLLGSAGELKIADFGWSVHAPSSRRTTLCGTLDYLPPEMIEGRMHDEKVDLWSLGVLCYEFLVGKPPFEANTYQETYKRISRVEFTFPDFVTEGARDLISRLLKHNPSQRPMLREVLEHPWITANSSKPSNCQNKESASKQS

[2] = system: HCT-116; assay: Cell cycle arrest in human HCT116 cells assessed as increase of multinucleated octoploid 8 N DNA at 4 uM after 24 hrs by flow cytometry; type: functional, cell-based
How it was run: (§1)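 HCT-116 cells exposed to 4 μM for 24 h, then trypsinized, PBS-washed, fixed in ice-cold 70% ethanol at -20 °C overnight. Cells were washed twice in PBS and stained 30 min in PBS with 2 μg/mL RNase A and 5 μg/mL propidium iodide. DNA content was read by flow cytometry to score 4 N and ≥8 N populations.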

[3] = target: T2, Aurora kinase A (Homo sapiens) (UniProt O14965); assay: Inhibition of aurora A in human HCT116 cells assessed as reduction of phosphorylated aurora A at Thr288 level measured at 1.25 to 40 uM after 3 hrs by Western blot analysis; type: cell-based; conditions: HCT-116
T2 sequence (whole entry): T1 sequence (O14965 whole entry)
How it was run: (§2)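 HCT-116 cells were synchronized at G2/M with 200 ng/mL nocodazole for 17 h, then given inhibitor for a further 3.0 h. Cells were PBS-washed, boiled in 2× SDS sample buffer, and run on SDS-PAGE with immunoblotting. Rabbit antibodies detected pT288 Aurora A, total Aurora A, pS10 histone H3 and total H3; β-actin served as loading control.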

[4] = target: Insulin-like growth factor 1 receptor (Homo sapiens) (UniProt P08069); assay: Inhibition of IGF1R at 1 uM by radiometric method
[5] = target: T3, Macrophage colony-stimulating factor 1 receptor (Homo sapiens, UniProt P07333); assay: Inhibition of CSF1R by radiometric method
T3 sequence (P07333 whole entry): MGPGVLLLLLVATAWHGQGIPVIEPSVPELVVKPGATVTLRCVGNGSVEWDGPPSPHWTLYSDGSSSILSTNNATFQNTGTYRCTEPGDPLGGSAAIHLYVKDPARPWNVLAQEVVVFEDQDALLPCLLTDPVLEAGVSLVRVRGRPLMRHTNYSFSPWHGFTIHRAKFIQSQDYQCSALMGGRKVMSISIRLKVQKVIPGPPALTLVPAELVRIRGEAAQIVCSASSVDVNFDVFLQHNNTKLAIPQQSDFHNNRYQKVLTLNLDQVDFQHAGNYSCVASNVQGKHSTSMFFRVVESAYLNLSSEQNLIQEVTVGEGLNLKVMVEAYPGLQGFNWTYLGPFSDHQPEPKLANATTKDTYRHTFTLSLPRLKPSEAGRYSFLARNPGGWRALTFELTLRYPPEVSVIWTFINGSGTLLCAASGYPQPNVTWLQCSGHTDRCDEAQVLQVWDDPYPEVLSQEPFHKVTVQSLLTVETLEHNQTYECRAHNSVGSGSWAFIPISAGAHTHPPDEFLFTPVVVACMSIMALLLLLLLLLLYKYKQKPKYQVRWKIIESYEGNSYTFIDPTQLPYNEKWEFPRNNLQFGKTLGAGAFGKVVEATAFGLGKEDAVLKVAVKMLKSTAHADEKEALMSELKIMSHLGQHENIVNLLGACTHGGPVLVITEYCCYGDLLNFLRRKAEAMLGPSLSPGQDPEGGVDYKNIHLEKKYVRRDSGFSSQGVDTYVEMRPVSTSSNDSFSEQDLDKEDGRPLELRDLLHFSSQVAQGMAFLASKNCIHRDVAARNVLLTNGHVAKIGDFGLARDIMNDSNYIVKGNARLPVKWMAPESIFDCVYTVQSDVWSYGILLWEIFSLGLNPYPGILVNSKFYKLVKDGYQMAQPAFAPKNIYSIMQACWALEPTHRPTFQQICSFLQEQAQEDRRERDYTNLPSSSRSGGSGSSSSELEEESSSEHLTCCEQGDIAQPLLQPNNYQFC

[6] = target: Muscle, skeletal receptor tyrosine-protein kinase (Homo sapiens) (UniProt O15146); assay: Inhibition of MUSK at 1 uM by KINOMEscan binding assay
[7] = target: RAF proto-oncogene serine/threonine-protein kinase (Homo sapiens) (UniProt P04049); assay: Inhibition of c-Raf at 1 uM by radiometric method
[8] = target: RAC-alpha serine/threonine-protein kinase (Homo sapiens) (UniProt P31749); assay: Inhibition of AKT1 at 1 uM by radiometric method
Chain of RAC-alpha serine/threonine-protein kinase (Homo sapiens) (P31749 whole entry): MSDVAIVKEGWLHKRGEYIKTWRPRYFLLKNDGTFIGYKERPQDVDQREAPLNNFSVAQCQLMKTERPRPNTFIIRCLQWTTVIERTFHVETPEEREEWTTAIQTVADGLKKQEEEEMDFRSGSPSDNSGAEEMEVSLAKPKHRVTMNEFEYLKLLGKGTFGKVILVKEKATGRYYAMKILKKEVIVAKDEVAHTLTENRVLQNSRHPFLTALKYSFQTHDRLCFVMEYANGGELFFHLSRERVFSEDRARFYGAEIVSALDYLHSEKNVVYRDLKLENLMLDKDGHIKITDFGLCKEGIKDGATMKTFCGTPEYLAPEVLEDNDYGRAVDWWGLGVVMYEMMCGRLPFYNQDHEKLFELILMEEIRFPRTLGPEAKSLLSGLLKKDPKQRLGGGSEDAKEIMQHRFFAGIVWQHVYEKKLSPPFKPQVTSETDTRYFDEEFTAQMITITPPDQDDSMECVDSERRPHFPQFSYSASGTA

[9] = target: Glycogen synthase kinase-3 beta (Homo sapiens) (UniProt P49841); assay: Inhibition of GSK3B at 1 uM by radiometric method
[10] = target: Aurora kinase B (Homo sapiens, UniProt Q96GD4); assay: Inhibition of recombinant aurora B
[11] = target: T4, Vascular endothelial growth factor receptor 2 (Homo sapiens, UniProt P35968); assay: Inhibition of VEGFR2 by radiometric method
T4 sequence (P35968 whole entry): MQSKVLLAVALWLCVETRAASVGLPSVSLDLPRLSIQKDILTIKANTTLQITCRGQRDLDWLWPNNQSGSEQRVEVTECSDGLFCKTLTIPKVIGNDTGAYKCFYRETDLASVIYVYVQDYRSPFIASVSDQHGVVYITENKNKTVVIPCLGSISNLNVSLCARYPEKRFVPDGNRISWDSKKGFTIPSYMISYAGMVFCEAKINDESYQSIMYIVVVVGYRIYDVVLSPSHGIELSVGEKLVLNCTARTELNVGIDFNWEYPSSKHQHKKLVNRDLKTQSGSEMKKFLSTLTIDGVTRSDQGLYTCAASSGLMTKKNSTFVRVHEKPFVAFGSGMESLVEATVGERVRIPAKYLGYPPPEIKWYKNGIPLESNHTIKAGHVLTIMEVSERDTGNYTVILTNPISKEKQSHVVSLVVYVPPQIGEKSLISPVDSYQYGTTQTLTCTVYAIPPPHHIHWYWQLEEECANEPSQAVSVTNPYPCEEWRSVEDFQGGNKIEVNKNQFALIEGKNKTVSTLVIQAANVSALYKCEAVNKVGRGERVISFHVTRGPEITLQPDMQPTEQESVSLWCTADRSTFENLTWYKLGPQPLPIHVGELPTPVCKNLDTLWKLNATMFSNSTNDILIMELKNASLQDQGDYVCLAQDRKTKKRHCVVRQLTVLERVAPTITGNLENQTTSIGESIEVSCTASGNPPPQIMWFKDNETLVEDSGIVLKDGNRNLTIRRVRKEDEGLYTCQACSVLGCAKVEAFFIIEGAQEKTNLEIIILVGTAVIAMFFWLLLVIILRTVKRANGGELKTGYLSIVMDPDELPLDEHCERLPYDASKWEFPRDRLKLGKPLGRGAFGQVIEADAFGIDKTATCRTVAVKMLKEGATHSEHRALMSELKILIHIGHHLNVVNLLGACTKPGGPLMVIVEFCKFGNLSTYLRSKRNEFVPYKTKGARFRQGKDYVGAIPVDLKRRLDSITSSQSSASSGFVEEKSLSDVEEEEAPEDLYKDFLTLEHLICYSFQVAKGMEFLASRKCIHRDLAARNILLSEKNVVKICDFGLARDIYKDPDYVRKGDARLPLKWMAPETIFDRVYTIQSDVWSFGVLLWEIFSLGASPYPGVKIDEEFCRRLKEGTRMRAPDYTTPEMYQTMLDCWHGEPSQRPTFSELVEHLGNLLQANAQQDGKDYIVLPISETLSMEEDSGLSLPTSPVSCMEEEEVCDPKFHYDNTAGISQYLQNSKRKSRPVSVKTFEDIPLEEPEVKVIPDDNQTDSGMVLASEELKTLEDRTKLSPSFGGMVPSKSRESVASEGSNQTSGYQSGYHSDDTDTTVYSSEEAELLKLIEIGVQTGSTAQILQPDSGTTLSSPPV

[12] = target: Mitogen-activated protein kinase kinase kinase kinase 5 (Homo sapiens) (UniProt Q9Y4K4); assay: Inhibition of MAP4K5 at 1 uM by KINOMEscan binding assay
[13] = target: Platelet-derived growth factor receptor beta (Homo sapiens, UniProt P09619); assay: Inhibition of PDGFRbeta by radiometric method
[14] = target: Mast/stem cell growth factor receptor Kit (Homo sapiens, UniProt P10721); assay: Inhibition of c-Kit at 1 uM by radiometric method
[15] = target: Epidermal growth factor receptor (Homo sapiens) (UniProt P00533); assay: Inhibition of EGFR at 1 uM by radiometric method
Chain of Epidermal growth factor receptor (Homo sapiens) (P00533 whole entry): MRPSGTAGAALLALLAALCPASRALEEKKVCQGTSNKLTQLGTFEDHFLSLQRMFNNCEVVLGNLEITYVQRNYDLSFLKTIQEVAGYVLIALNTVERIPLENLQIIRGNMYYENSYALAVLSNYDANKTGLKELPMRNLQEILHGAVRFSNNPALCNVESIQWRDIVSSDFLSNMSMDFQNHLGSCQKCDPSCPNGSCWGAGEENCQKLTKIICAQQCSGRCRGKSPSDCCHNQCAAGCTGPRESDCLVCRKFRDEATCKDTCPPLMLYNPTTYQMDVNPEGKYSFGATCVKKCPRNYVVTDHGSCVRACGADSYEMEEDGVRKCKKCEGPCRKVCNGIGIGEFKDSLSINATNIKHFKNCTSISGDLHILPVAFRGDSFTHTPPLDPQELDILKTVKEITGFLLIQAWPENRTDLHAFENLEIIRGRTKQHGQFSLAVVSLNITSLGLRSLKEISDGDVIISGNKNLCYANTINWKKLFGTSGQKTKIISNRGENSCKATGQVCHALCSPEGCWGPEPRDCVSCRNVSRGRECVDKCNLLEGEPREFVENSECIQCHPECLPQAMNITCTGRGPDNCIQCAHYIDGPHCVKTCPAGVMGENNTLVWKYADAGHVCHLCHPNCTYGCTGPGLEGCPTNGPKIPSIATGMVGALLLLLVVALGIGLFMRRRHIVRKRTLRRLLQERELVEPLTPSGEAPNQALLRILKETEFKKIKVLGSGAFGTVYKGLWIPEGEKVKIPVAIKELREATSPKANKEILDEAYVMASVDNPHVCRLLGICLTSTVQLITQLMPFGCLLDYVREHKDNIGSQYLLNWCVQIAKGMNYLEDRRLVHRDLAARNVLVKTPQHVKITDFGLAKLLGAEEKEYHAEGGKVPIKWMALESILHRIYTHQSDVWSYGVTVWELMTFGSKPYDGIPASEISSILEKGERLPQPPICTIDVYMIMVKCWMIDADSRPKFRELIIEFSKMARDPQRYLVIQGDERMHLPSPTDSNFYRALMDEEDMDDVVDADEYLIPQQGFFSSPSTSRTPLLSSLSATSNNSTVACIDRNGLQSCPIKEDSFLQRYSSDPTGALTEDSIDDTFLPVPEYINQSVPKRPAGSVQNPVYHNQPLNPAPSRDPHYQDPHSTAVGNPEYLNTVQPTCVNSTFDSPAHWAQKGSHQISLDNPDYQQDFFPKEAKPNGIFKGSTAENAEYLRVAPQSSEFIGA

[16] = target: T4, Vascular endothelial growth factor receptor 2; assay: Inhibition of VEGFR2 at 1 uM by radiometric method
[17] = system: HeLa; assay: Antiproliferative activity against human HeLa cells after 72 hrs by cell titer 96 assay; type: functional, cell-based
[18] = target: Receptor-type tyrosine-protein kinase FLT3 (Homo sapiens, UniProt P36888); assay: Inhibition of FLT3 by radiometric method
[19] = system: HCT-116; assay: Cell cycle arrest in human HCT116 cells assessed as increase of tetraploid 4N DNA at 4 uM after 24 hrs by flow cytometry; type: functional, cell-based; how it was run: as §1
[20] = target: T3, Macrophage colony-stimulating factor 1 receptor; conditions: 1 uM
[21] = target: Tyrosine-protein kinase receptor UFO (Homo sapiens) (UniProt P30530); assay: Inhibition of AXL at 1 uM by KINOMEscan binding assay
Chain of Tyrosine-protein kinase receptor UFO (Homo sapiens) (P30530 whole entry): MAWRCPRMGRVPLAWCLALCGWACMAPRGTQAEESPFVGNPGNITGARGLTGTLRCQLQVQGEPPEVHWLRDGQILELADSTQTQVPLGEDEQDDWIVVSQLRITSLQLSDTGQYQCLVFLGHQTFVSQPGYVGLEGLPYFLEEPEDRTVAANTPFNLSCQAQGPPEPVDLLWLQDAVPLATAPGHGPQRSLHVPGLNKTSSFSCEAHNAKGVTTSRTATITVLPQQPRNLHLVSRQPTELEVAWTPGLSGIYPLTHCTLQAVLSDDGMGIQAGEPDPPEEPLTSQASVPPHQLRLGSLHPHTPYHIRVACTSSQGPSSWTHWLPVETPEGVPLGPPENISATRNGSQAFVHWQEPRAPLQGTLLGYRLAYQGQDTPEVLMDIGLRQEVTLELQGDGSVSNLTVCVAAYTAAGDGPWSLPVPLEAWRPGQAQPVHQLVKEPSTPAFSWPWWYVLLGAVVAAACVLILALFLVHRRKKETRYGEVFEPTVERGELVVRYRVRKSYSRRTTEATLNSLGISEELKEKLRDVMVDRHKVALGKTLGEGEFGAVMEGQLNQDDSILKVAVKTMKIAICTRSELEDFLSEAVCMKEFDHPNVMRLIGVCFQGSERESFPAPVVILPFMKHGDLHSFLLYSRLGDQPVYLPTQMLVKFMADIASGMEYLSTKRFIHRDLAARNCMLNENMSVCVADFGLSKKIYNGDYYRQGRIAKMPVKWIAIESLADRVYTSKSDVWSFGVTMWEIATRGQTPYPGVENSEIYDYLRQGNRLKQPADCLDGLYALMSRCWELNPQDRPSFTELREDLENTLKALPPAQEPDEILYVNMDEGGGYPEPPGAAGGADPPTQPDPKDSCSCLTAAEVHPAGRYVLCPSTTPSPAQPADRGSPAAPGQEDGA

[22] = target: T2, Aurora kinase A (Homo sapiens); assay: Inhibition of aurora A in human HCT116 cells assessed as reduction of phosphorylated histone H3 at ser10 level measured at 1.25 to 40 uM after 3 hrs by Western blot analysis; type: cell-based; conditions: HCT-116; how it was run: as §2
[23] = target: T2, Aurora kinase A (Homo sapiens); assay: Inhibition of aurora A in human HCT116 cells assessed as reduction of phosphorylated histone H3 at ser10 level measured at 10 uM after 3 hrs by Western blot analysis; type: cell-based; conditions: HCT-116; how it was run: as §2
[24] = target: Tyrosine-protein kinase ABL1 (Homo sapiens) (UniProt P00519); assay: Inhibition of ABL1 at 1 uM by radiometric method
[25] = system: HCT-116; assay: Antiproliferative activity against human HCT116 cells after 72 hrs by [3H]thymidine incorporation assay; type: functional, cell-based

CN(C)CCCc1c(/C=C2\C(=O)Nc3ccc(NS(=O)(=O)c4ccccc4)cc32)[nH]c2c1C(=O)CCC2
pIC50 [1]: 5.66
Activity [2]: Active
inhibition [3]: inactive
inhibition [4]: 6%
pIC50 [5]: > 6.00
residual activity [6]: < 10%
inhibition [7]: -7%
inhibition [8]: 9%
inhibition [9]: 24%
pIC50 [10]: 6.63
pIC50 [11]: > 6.00
residual activity [12]: < 10%
pIC50 [13]: > 6.00
inhibition [14]: 65%
inhibition [15]: 4%
inhibition [16]: 51%
pIC50 [17]: 5.11
pIC50 [18]: > 6.00
Activity [19]: Active
inhibition [20]: 56%
residual activity [21]: < 10%
inhibition [22]: Active
inhibition [23]: Active

CCOC(=O)CCc1c(/C=C2\C(=O)Nc3ccc(NS(=O)(=O)c4ccccc4)cc32)[nH]c2c1C(=O)CCC2
inhibition [3]: Active
inhibition [4]: 24%
inhibition [24]: 31%
pIC50 [5]: < 6.00
residual activity [6]: < 10%
pIC50 [25]: 5.99
inhibition [7]: -8%
inhibition [8]: 11%
inhibition [9]: 47%
residual activity [12]: < 10%
pIC50 [13]: < 6.00
inhibition [14]: 41%
inhibition [15]: 5%
inhibition [16]: 74%
inhibition [20]: 34%
residual activity [21]: < 10%
inhibition [22]: Active
inhibition [23]: Active
